The record followed here is ChEMBL document CHEMBL1144782, “Isoindolo[2,1-a]quinoxaline derivatives, novel potent antitumor agents with dual inhibition of tubulin polymerization and topoisomerase I” (2008).

Molecules are shown by their SMILES. The source made the active and inactive calls. The calls are words filed in the database; no cut-off is given here.

The subject of one test is NCI-H460. As to the kind of experiment: Cell viability against human NCI-H460 cells at 10 uM. Format: functional.
In the next test the test system is MCF7. As to the kind of experiment: Cell viability against human MCF7 cells at 10 uM. In kind it is functional.
A further test relates to SF-268. Nature of the test: Cell viability against human SF268 cells at 10 uM. In kind it is functional.
A further test concerns A549. Nature of the test: Disruption of tubulin network in human A549 cells assessed as disaggregation of microtubules at 1 uM […]. In kind it is functional, cell-based.
The target in another test is Tubulin (Sus scrofa) (UniProt P02554+P02550). As to the kind of experiment: Inhibition of pig brain tubulin polymerization at 3 uM.
Sequence of Tubulin (Sus scrofa) (P02550 whole entry, looked up): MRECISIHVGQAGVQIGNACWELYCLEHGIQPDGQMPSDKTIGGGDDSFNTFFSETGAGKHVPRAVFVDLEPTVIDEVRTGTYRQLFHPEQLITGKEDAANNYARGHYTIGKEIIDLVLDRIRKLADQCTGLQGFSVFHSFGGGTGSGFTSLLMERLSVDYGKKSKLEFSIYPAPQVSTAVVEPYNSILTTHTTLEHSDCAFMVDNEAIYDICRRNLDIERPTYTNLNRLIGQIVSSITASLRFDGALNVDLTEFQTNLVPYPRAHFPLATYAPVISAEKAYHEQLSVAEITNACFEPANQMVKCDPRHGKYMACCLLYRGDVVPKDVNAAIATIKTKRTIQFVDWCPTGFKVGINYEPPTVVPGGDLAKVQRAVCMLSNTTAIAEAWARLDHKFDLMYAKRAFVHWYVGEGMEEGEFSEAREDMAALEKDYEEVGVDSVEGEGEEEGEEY
Sequence of Tubulin (Sus scrofa) (P02554 whole entry, looked up): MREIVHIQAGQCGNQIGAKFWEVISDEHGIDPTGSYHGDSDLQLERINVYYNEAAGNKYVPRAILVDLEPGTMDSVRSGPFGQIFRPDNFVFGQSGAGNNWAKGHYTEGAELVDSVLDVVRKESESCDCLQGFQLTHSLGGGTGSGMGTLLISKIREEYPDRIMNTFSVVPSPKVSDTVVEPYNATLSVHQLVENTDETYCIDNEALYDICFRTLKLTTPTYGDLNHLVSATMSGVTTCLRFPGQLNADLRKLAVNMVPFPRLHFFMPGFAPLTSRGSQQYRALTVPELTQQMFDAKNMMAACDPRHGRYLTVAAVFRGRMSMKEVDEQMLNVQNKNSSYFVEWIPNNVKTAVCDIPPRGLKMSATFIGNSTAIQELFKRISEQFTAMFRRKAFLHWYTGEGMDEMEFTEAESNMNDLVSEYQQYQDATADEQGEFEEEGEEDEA
Another test relates to Jurkat. Nature of the test: Cell cycle arrest in human Jurkat cells at mitosis at 0.5 uM after 24 hrs. In kind it is functional. Put shortly:
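Exponentially growing Jurkat cells were exposed for 24 h, then pelleted at 400g for 5 min. Hypotonic KCl (75 mM, 4 °C) was applied for 20 min, followed by methanol–acetic acid (3:1) fixation and Giemsa staining. 400 cells per treatment were scored microscopically; mitotic index is the fraction with mitotic figures. Three independent experiments, mean ± SEM.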

As for `N#Cc1c2ccccc2c2cnc3cc(Cl)c(Cl)cc3n12`, the Activity in the test on NCI-H460 was 104%; in the test on MCF7, 108%; in the test with SF-268 it was 104%.
Turning to `CC[C@]1(O)C[C@@H]2CN(CCc3c([nH]c4ccccc34)[C@@](C(=O)OC)(c3cc4c(cc3OC)N(C)[C@H]3[C@@](O)(C(=O)OC)[C@H](OC(C)=O)[C@]5(CC)C=CCN6CC[C@]43[C@@H]65)C2)C1`, the outcome with A549 was Active.
As to `CC(=O)O[C@H]1C(=O)[C@@]2(C)[C@H]([C@H](OC(=O)c3ccccc3)[C@]3(O)C[C@H](OC(=O)[C@H](O)[C@@H](NC(=O)c4ccccc4)c4ccccc4)C(C)=C1C3(C)C)[C@]1(OC(C)=O)CO[C@@H]1C[C@@H]2O`, the result at Tubulin (Sus scrofa) was Active.
On to `N#Cc1c2ccccc2c2cnc3ccccc3n12`, for which the Activity in the test with NCI-H460 was 91%; with MCF7, 107%; with SF-268, 94%.
Consider `COc1cc2c(c(OC)c1OC)-c1ccc(OC)c(=O)cc1[C@@H](NC(C)=O)CC2` [COLCHICINE], for which the Activity in the test with Jurkat is 50%.
As for `Cc1cc2ncc3c4ccccc4c(C#N)n3c2cc1C`, the Activity in the test on NCI-H460 stood at 78%; in the test with MCF7, 97%; in the test on SF-268, 83%.
